Results: ChEMBL document CHEMBL5674869, “The Histone Methyltransferase Inhibitor A-366 Uncovers a Role for G9a/GLP in the Epigenetics of Leukemia” (PLoS One, 2015)
Activity calls are given as the source filed them. The rule behind the calls is not given here.

Key:
NCI-H1975 = assay: Antiproliferative against human NCI-H1975 cells after 5 days by Cell-Titer Glo assay; assay type: functional, cell-based; conditions: NCI-H1975, 120 h
Outline: (§1)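 ATCC tumor lines were grown in their recommended media with 10% FBS and STR-authenticated. Cells were exposed to compound for the stated number of days. Viable cells were read by CellTiter-Glo endpoint. Inhibition was the ratio of treated to untreated wells, with cell-free wells set as 100% inhibition. The EC50 was taken from the dose response.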

THP-1 = assay: Antiproliferative against human THP-1 cells after 5 days by Cell-Titer Glo assay; assay type: functional, cell-based; conditions: THP-1, 120 h; outline: as §1
[1] = molecular target: T1, Histone-lysine N-methyltransferase EHMT2 (Homo sapiens) (UniProt Q96KQ7); assay: Inhibition of G9a in human PC-3 cells assessed as decrease in total H3 levels at 10 uM by In cell Western assay; assay type: cell-based
T1 sequence (whole entry): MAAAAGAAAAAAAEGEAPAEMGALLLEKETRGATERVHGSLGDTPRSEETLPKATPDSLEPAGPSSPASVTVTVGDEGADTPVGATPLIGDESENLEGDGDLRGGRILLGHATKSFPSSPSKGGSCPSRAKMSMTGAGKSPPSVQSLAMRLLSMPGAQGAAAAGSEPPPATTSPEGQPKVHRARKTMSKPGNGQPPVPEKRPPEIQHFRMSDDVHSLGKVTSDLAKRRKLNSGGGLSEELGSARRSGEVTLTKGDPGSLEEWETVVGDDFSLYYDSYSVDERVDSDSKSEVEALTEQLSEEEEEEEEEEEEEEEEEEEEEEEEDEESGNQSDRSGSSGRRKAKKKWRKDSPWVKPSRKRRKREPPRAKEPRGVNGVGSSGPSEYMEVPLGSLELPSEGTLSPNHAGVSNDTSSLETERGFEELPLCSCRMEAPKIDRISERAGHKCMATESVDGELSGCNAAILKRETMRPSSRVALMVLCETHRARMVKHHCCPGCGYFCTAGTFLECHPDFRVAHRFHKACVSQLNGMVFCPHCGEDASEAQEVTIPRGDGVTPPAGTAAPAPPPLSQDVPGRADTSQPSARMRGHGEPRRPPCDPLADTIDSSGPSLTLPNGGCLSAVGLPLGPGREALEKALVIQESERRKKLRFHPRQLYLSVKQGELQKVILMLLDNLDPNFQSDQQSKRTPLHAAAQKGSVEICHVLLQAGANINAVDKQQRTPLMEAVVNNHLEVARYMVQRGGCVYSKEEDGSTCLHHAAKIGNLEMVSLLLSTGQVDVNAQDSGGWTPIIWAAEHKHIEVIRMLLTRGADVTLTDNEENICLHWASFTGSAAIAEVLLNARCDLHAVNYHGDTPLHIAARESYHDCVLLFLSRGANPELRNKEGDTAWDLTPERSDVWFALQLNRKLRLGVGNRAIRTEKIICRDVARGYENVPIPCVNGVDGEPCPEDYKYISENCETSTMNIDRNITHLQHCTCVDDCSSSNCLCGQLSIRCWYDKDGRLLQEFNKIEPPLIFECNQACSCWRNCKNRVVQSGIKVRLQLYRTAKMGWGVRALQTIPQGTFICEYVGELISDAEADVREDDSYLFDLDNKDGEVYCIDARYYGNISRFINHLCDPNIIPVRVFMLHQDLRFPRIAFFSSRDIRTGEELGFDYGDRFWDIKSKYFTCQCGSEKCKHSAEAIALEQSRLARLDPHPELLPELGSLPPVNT
Outline: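 PC-3 cells (5,000/well) adhered overnight, then treated in triplicate with DMSO or compound over a concentration range for 72 h at 37 °C, 5% CO2. Cells fixed in 3% formaldehyde, blocked in 1% BSA and co-stained 4 h for H3K9me2 (1:500) and total H3 (1:1000). Fluorescent secondaries read by Odyssey: 800 nm H3K9me2, 700 nm total H3.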

[2] = molecular target: T1, Histone-lysine N-methyltransferase EHMT2 (Homo sapiens); assay: Inhibition of G9a in human PC-3 cells assessed as decrease in H3K9me2 levels after 72 hrs by Western blot analysis
Calu-6 = assay: Antiproliferative against human Calu-6 cells after 5 days by Cell-Titer Glo assay; assay type: functional, cell-based; conditions: Calu-6, 120 h; outline: as §1
U2OS = assay: Antiproliferative against human U2OS cells after 7 days by Cell-Titer Glo assay; assay type: functional, cell-based; conditions: 168 h; outline: as §1
MDA-MB-231 = assay: Antiproliferative activity against human MDA-MB-231 cells assessed as inhibition of colony formation at 10 uM after 14 days by crystal violet staining based clonogenic assay; assay type: functional, cell-based; conditions: time 14.0 day
Outline: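 Clonogenic assay: 500 live cells per well were seeded into six-well plates in drug-free medium. Compound diluted in culture medium was added 24 h later. Cells were cultured at 37°C, then fixed and stained with 0.2% crystal violet. Colonies were counted on an automated colony counter.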

[3] = molecular target: T1, Histone-lysine N-methyltransferase EHMT2 (Homo sapiens); assay: Inhibition of G9a in human HT-1080 cells assessed as decrease in […] levels after 2 days by AlphaLisa assay; assay type: cell-based; conditions: time 2.0 day
Outline: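 HT-1080 cells treated 2 days with compound over a concentration range. Viability read by CellTiter-Glo; H3K9me2 measured by AlphaLISA and normalized to viability. % inhibition calculated relative to untreated cells set as 0%.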

Daoy = assay: Antiproliferative against human Daoy cells after 7 days by Cell-Titer Glo assay; assay type: functional, cell-based; conditions: 168 h; outline: as §1
K562 = assay: Antiproliferative against human K562 cells after 5 days by Cell-Titer Glo assay; assay type: functional, cell-based; conditions: K562, 120 h; outline: as §1
MOLT-16 [4] = assay: Antiproliferative against human MOLT-16 cells after 5 days by Cell-Titer Glo assay; assay type: functional, cell-based; conditions: MOLT-16, 120 h; outline: as §1
DU-145 = assay: Antiproliferative against human DU-145 cells after 5 days by Cell-Titer Glo assay; assay type: functional, cell-based; conditions: DU-145, 120 h; outline: as §1
Kasumi 1 = assay: Antiproliferative against human Kasumi-1 cells after 5 days by Cell-Titer Glo assay; assay type: functional, cell-based; conditions: Kasumi 1, 120 h; outline: as §1
KMS-11 = assay: Antiproliferative against human KMS-11 cells after 5 days by Cell-Titer Glo assay; assay type: functional, cell-based; conditions: KMS-11, 120 h; outline: as §1
[5] = molecular target: T1, Histone-lysine N-methyltransferase EHMT2 (Homo sapiens); assay: Inhibition of G9a in human MOLT-16 cells assessed as decrease in […] levels after 72 hrs by Western blot analysis; assay type: cell-based
Outline: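 MOLT-16 T-ALL cells treated 3 days with compound over a concentration range and lysed. Lysates normalized and immunoblotted for H3K9me2, total H3 and G9a.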

MOLT-16 [6] = assay: Antiproliferative activity against human MOLT-16 cells at EC50 after 5 days by Cell-Titer-Glo assay; assay type: functional, cell-based; conditions: time 5.0 day; outline: as §1
SK-BR-3 = assay: Antiproliferative against human SK-BR-3 cells after 5 days by Cell-Titer Glo assay; assay type: functional, cell-based; conditions: SK-BR-3, 120 h; outline: as §1
[7] = molecular target: T1, Histone-lysine N-methyltransferase EHMT2 (Homo sapiens); assay: Inhibition of G9a in human HL-60 cells assessed as increase in cell differentiation marker CD11b for 14 days by flow cytometry; conditions: time 14.0 day

Compound	EC50 (NCI-H1975) [µM]	EC50 (THP-1) [µM]	inhibition [1]	inhibition [2]	EC50 (Calu-6) [µM]	EC50 (U2OS) [µM]	Activity (MDA-MB-231)	inhibition [3]	EC50 (Daoy) [µM]	EC50 (K562) [µM]	EC50 (MOLT-16 [4]) [µM]	EC50 (DU-145) [µM]	EC50 (Kasumi 1) [µM]	EC50 (KMS-11) [µM]	inhibition [5]	Activity (MOLT-16 [6])	EC50 (SK-BR-3) [µM]	inhibition [7]
COc1cc2c(NC3CCN(C(C)C)CC3)nc(C3CCCCC3)nc2cc1OCCCN1CCCC1	> 10	4.9	Active	Active	1.5	0.5	Active	Active	0.1	5.3	0.2	0.7	1.1	4	Active	Active	0.6	
COc1cc2c(cc1OCCCN1CCCC1)N=C(N)C21CCC1	> 10	> 10	inactive	Dose-Dependent Effect	> 10	> 10		Active	> 10	> 10	> 10	> 10	> 10	> 10	Active	inactive	> 10	Active
